# Compound activity from PubChem BioAssay.
# Most compounds without a hit are left out; they make up all but 3.5% or so of the library.
# RGS4 pot – RGS4 potentiation or activation; 0.92% of 310,000 active; AID 463111; B-score at 10 µM; HEK293 M3R/inducible RGS4, carbachol calcium flux Fluo4; active compounds read low;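 active = B-score of the integrated calcium signal more than 4 SD below the library mean, with starting fluorescence not abnormally high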;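 note: negative B-score means reduced calcium response which marks RGS4 activation or potentiation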
#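 System: HEK293 FlpIn-TREx cells, stable M3R, doxycycline-inducible RGS4. Timing: overnight RGS4 induction, 30 min dye load 37 °C, 20 min compound RT. Also added: carbachol, ECmax concentration. Measured by: Fluo4 fluorescence kinetic imaging of calcium. Evaluation: integrated calcium ratio converted to B score.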
# MrgX1 ag – human MrgX1 receptor agonism, primary screen; MrgX1-HEK293 cells, Fluo-4 calcium fluorescence, agonist mode; active compounds read high; B-score at 10 µM; AID 588627; 0.44% of 310,000 active;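 active = calcium response B-score plate-corrected fluorescence ratio at least 3 library SD, with starting fluorescence B-score inside 5 SD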
# Target sequence (Q96LB2 whole entry, looked up): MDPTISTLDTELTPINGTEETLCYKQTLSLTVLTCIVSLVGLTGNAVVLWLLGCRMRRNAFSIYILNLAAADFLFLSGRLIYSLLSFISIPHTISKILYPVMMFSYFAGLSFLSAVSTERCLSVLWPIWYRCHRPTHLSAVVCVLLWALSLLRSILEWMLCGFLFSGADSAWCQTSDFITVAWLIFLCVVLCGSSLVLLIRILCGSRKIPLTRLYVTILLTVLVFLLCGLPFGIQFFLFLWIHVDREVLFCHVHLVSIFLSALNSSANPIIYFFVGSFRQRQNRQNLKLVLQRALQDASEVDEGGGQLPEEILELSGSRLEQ
#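 Material – MrgX1-expressing HEK293 cells · Input – 15,000 cells seeded per well · Dosing – compound as first of three additions · Times – overnight seeding, then 1 h dark dye loading · Measured by – kinetic Fluo-4 NW fluorescence of intracellular calcium · Read-out – B-scored fluorescence response ratio · Benchmarks – positive and negative control wells on each plate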
# RGS4 block – inhibitors of human RGS4; HEK293 M3R/RGS4 inducible, Fluo-4 calcium flux; active compounds read high; triggered by carbachol at its EC20; P49798; 0.45% of 310,000 active; AID 463165; B-score at 10 µM;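 active = B-score, a plate-corrected calcium signal, over three deviations above library mean, with baseline fluorescence within five deviations of library mean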;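 note: RGS4 expression induced by doxycycline in cells with stable M3 receptor; B-score is computed from the integrated fluorescence ratio over baseline after carbachol; higher B-score means a larger calcium signal and so more RGS4 inhibition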
# Target sequence (P49798 whole entry, looked up): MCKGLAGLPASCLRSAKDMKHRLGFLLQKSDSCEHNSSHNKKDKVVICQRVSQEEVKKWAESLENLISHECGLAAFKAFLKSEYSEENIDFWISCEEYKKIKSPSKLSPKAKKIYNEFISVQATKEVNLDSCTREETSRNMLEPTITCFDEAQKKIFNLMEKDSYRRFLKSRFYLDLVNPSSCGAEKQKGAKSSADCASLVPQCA
# MrgX1 allo act – allosterically activates human MrgX1 receptor signaling; 0.63% of 310,000 active; B-score at 10 µM; Q96LB2; MrgX1-HEK293, Fluo-4 calcium flux, FDSS; active compounds read high;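 active = plate-corrected calcium response at least 3 library SD above typical, normal starting fluorescence, not activating the receptor alone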;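 note: compound read alongside a low EC10 to EC30 dose of BAM8-22 agonist; peak minus trough fluorescence over baseline measured at the second addition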
# MrgX1 antag – human MrgX1 receptor antagonism, primary screen; 1.3% of 310,000 active; B-score at 10 µM; Q96LB2; MRGX1-HEK293 calcium flux, Fluo-4, BAM8-22 antagonism; active compounds read low;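 active = calcium-response B-score plate-corrected more than 3 library SD below zero, starting fluorescence within 5 deviations, no agonist response on first addition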;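 note: peak minus trough fluorescence over baseline after final BAM8-22 challenge near maximal dose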
# RGS4 inh valid – RGS4 inhibitor validation | shares compounds with RGS4 block | HEK293 M3R/RGS4, carbachol calcium Fluo-4 fluorescence; carbachol added at its EC20; 0 = buffer wells, 100 = carbachol control | calcium response, % at 10 µM | 65% of 1,700 active;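 active = duplicate-averaged calcium response above the buffer-only control mean plus 5 SD of those controls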;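 note: integrated fluorescence ratio F max minus min over baseline F0; higher response in RGS4-induced cells means RGS4 inhibition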
# M3R Ca ctr – checks RGS4 inhibitor effects in non-induced HEK293 M3R cells. shares compounds with RGS4 block. carbachol calcium Fluo-4; submaximal (EC20) carbachol stimulus; buffer wells 0%, carbachol control wells 100%. activity (percent), % at 10 µM. 20% of 1,900 active. AID 493000; call rule not given here;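 note: RGS4 induction absent so cells express M3R without RGS4; higher means more calcium signal and flags a non-specific hit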
# RGS4 inh ctr2 – signal in non-induced cells without carbachol, RGS4 inhibitor counter-screen; shares compounds with RGS4 block; 22% of 1,900 active; calcium response (agonist-mode artifact), % at 10 µM; HEK293 M3R/RGS4 non-induced, Fluo-4 calcium, no carbachol; normalised: buffer wells 0%, carbachol wells 100%;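 active = duplicate-averaged calcium rise in uninduced cells above buffer wells' mean plus 5 SD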
# * marks the source's active call; other numbers are inactive results; i = inactive; / = not tested or not shown.
SMILES,RGS4 pot,MrgX1 ag,RGS4 block,MrgX1 allo act,MrgX1 antag,RGS4 inh valid,M3R Ca ctr,RGS4 inh ctr2
Cc1ccc(C)c(/C=C2\CCn3c2nc2cc(C(=O)O)ccc2c3=O)c1,i,i,i,i,i,i,i,i
Cc1nccn1-c1c([N+](=O)[O-])c(=O)n(C)c2ccccc12,i,i,i,i,i,/,/,/
Cc1ccc(-c2ccc(/C=N\NC(=O)C3C(=O)NCC3c3ccccc3)o2)cc1Cl (stereo not given),i,i,i,i,i,/,i,i
Cc1ccc(-c2ccc(OC(=O)c3ccc(=O)[nH]c3)c(C)c2)cc1,i,i,i,i,i,/,/,/
COC(=O)c1ccc(OCC(=O)NC2CCCCCC2)cc1,i,i,i,i,i,/,/,/
O=C(O)CCc1ccc(-c2ccccc2)o1,i,i,5.1*,i,i,5.0%*,i,i
Cc1cc2cc(C)c(NCCNC(=O)c3ccccc3F)nc2cc1C,i,i,i,i,i,i,i,i
CC(=O)N1CCc2cc(S(=O)(=O)NC(C(=O)NC(C)c3ccccc3)C(C)C)ccc21 (stereo not given),i,i,i,i,i,i,i,i
COc1cccc(/C=C(/C(=O)OCC(=O)NC2CCCCCCC2)c2ccccc2)c1,i,i,5*,i,i,i,i,7.0%*
O=C(Nc1nnc(-c2ccc3c(c2)OCCO3)o1)C1CCCCC1,i,i,8.4*,i,i,7.0%*,i,i
Cc1cc(N2CCOCC2)n2ncc(-c3ccc(Cl)cc3)c2n1,i,i,i,i,i,i,i,i
O=C1Nc2ccc(Br)cc2/C1=C/C(=O)c1ccc2c(c1)OCO2,i,i,6.1*,i,-5*,i,41%*,i
CCCC(=O)Nc1cccc(NC(=O)c2ccc3c(c2)OCO3)c1,i,i,i,i,i,i,i,i
CCO[C@H]1OC(C(=O)N2CCCCCCC2)=C[C@@H](c2coc3ccccc3c2=O)[C@@H]1CCCO,i,i,i,i,i,/,/,/
Oc1c(Br)cc(Cl)cc1C=Nc1ccc(N2CCOCC2)cc1,i,i,i,i,i,/,i,26%*
CCOC(=O)Cn1cc(/C=C/[N+](=O)[O-])c2ccccc21,i,33*,17*,i,i,56%*,61%*,14%*
COc1ccc(CCNC(=O)CC2COc3ccccc3O2)cc1OC (stereo not given),i,i,13*,i,i,i,i,i
CCOC(=O)c1cnc2c(C)cccc2c1Nc1cccc(C(=O)O)c1,i,i,i,i,i,/,/,/
Cc1cccc(-n2c3nc(=O)[nH]c(=O)c-3cc3c(C)nn(-c4ccccc4)c32)c1C,i,i,7*,i,i,i,i,i
Cc1ccc(/C=C/C(=O)NCc2ccc3c(c2)OCO3)o1,i,i,5.6*,i,i,10%*,i,i
CCC(c1nnnn1Cc1ccco1)N(Cc1cc2cc(C)cc(C)c2[nH]c1=O)CC1CCCO1 (stereo not given),i,i,5.8*,i,i,i,i,i
Cc1cccc(N=c2oc3cc(O)ccc3cc2C(N)=O)c1,i,i,4.7*,i,i,6.0%*,i,30%*
O=C(Nc1nc(-c2cccc3ccccc23)cs1)c1cnccn1,i,i,5.5*,i,i,28%*,34%*,i
COc1cc(/C=C/C(=O)c2c(O)ccc3c(C)cc(=O)oc23)ccc1O,i,i,i,6.7*,i,/,i,i
Cc1ccc(CNc2nc(-c3cccnc3)nc3ccccc23)cc1,i,i,i,i,i,/,/,/
SMILES,RGS4 pot,MrgX1 ag,RGS4 block,MrgX1 allo act,MrgX1 antag,RGS4 inh valid,M3R Ca ctr,RGS4 inh ctr2
O=C(O)CCc1ccc(-c2ccc(Br)cc2)o1,i,i,i,i,i,/,i,i
CC(C)(CO)NS(=O)(=O)c1ccc2c(c1)C(=NO)c1cc(S(=O)(=O)NC(C)(C)CO)ccc1-2,i,i,11*,i,i,16%*,i,i
O=C(CC(Nc1ccc(F)cc1)C(=O)OCC(=O)c1cccs1)c1ccccc1 (stereo not given),i,i,6.2*,i,i,i,i,i
C=CCOc1ccc(/C=C2/C(=O)ON=C2C)cc1OC,i,i,9.4*,i,i,18%*,i,16%*
Cc1ccc(N(CN2C(=O)C3C4CCC(C4)C3C2=O)C(=O)c2ccco2)cc1 (stereo not given),i,i,i,i,i,/,/,/
O=C(COC(=O)c1cc(Br)ccc1O)Nc1cccnc1Cl,i,i,i,i,i,/,/,/
Cc1c(CC(=O)O)c(=O)oc2cc3c(cc12)CCC(C)(C)O3,i,i,i,i,i,/,/,/
CCn1ncc(Br)c1C(=O)Nc1c(C)nn(Cc2c(F)c(F)c(F)c(F)c2F)c1C,i,i,i,i,i,/,/,/
Cc1cccc(Oc2ncnc(N)c2[N+](=O)[O-])c1C,i,i,i,i,i,/,/,/
O=C(/C=C\NCC(=O)c1ccccc1)c1ccc2ccccc2c1,i,i,6.5*,i,i,16%*,30%*,i
CCOC(=O)Cc1nn(Cc2nc(-c3ccc(C#N)cc3)cs2)c(=O)c2ccccc12,i,i,i,i,i,/,/,/
CCCCn1c(SCC(=O)NCc2ccccc2)nc2ccc(N3CCOCC3)cc2c1=O,i,i,i,i,i,i,i,i
Cc1cc(N=Nc2ccccc2)c(NCC(O)C(O)C(O)CO)cc1C (stereo not given),i,i,9.6*,i,i,36%*,38%*,i
O=[N+]([O-])/C=C\c1ccc(N2CCOCC2)cc1,i,41*,35*,i,i,88%*,94%*,35%*
COc1cc(C2C3=C(CCCC3=O)Nc3[nH]n(-c4ccccc4)c(=O)c32)ccc1O (stereo not given),/,i,/,i,i,/,/,/
